Calls of active or inactive are those of the source. The rule behind the calls is not given here.
Experiments:
H9c2 [1] = test: Antioxidant activity in rat H9c2 cells assessed as protection against H2O2-induced hypoxic injury by measuring cell viability at 10 uM preincubated for 4 hrs followed by H2O2 stimulation for 1 hr by MTT assay relative to control; format: functional
Procedure, shortened: (§1)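 H9c2 cells at 1 × 10^5 cells/mL, 100 μL per well in triplicate, left 18 h. Compound diluted in DMSO; DMSO alone as negative control. 4 h pretreatment, then 400 nM H2O2 for 1 h. Medium removed and MTT added for 2-4 h, formazan dissolved in DMSO, absorbance at 570 nm. Medium-only wells gave the blank.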

H9c2 [2] = test: Antioxidant activity in rat H9c2 cells assessed as protection against H2O2-induced hypoxic injury by measuring cell viability at 1 uM preincubated for 4 hrs followed by H2O2 stimulation for 1 hr by MTT assay relative to control; format: functional; procedure, shortened: as §1
[3] = Cmax in Sprague-Dawley rat at 10 mg/kg, po measured upto 24 hrs by LC-MS/MS analysis; format: ADME, organism-based; set-up: route oral, dose 10 mg/kg, time <=24; conditions: in vivo
H9c2 [4] = test: Anti-oxidative effect in rat H9c2 cells assessed as reduction in H2O2-induced MnSOD activity at 10 uM preincubated for 4 hrs followed by H2O2 stimulation for 1 hr by WST-8 assay; format: functional, cell-based; conditions: time 5.0 hrs
Procedure, shortened: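 H9c2 cells (ATCC) grown in high-glucose DMEM with 10% FBS at 37 °C, 5% CO2, used at 80-90% confluence and serum-starved 12 h. Compound given 4 h, then medium replaced by DMEM with 500 nM H2O2 for 1 h. Lysate spun 15,000g for 15 min. Cu/Zn SOD blocked with 1 mmol/L KCN, MnSOD read by WST-8 kit, expressed as U/mg protein.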

H9c2 [5] = test: Cytoprotective activity against H2O2-induced injury in rat H9c2 cells assessed as reduction in LDH release at 1 uM preincubated for 4 hrs followed by H2O2 stimulation for 1 hr by LDH assay; format: functional, cell-based; conditions: time 5.0 hrs
Procedure, shortened: (§2)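 Cells at 5 × 10^4 per well in triplicate, 18 h, then 4 h compound and 1 h H2O2. Model wells had H2O2 without compound; controls had DMSO. 50 μL medium mixed with 2X LDH assay buffer, kept in the dark at 22-25 °C for 10-30 min, read at 490-520 nm. Activity blank-subtracted, normalised to BCA protein of the lysed cells, and expressed relative to model wells.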

[6] = AUCinfinity in Sprague-Dawley rat at 1 mg/kg, iv measured upto 24 hrs by LC-MS/MS analysis; format: ADME, organism-based; set-up: route intravenous, dose 1 mg/kg, time <=24; conditions: in vivo
Procedure, shortened: (§3)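 Male Sprague-Dawley rats, fasted, N = 3, given a single 1 mg/kg intravenous dose. Plasma separated by centrifugation and drug quantified by LC-MS/MS. Values reported as mean ± SD.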

[7] = Oral bioavailability in Sprague-Dawley rat at 10 mg/kg measured upto 24 hrs by LC-MS/MS analysis; format: ADME, organism-based; conditions: in vivo
[8] = AUCinfinity in Sprague-Dawley rat at 10 mg/kg, po measured upto 24 hrs by LC-MS/MS analysis; format: ADME, organism-based; set-up: route oral, dose 10 mg/kg, time <=24; conditions: in vivo
Procedure, shortened: (§4)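 A single 10 mg/kg oral (i.g.) dose was given to male Sprague-Dawley rats, N = 3. Plasma was harvested by centrifugation and measured by LC-MS/MS. Values reported as mean ± SD.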

[9] = Apparent volume of distribution during terminal phase in Sprague-Dawley rat at 10 mg/kg, po measured upto 24 hrs by LC-MS/MS analysis; format: ADME, organism-based; conditions: in vivo, read-out: Vz/F
H9c2 [10] = test: Antiapoptotic activity in rat H9c2 cells assessed as restoration of H2O2-induced bcl-2 downregulation at 1 uM preincubated for 4 hrs followed by H2O2 stimulation for 1 hr by Western blotting analysis; format: functional, cell-based; conditions: time 5.0 hrs
Procedure, shortened: (§5)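 Serum-starved (12 h) H9c2 cells were pretreated 4 h, then exposed to 500 nM H2O2 in DMEM for 1 h. Lysis on ice with protease/phosphatase inhibitors, then 13,000 g at 4 °C for 15 min. 20 μg protein run on 8-12% SDS-PAGE and blotted to PVDF. Probed overnight at 4 °C for caspase-3, pro-caspase-3, Bcl-2 and GAPDH, with chemiluminescent detection.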

H9c2 [11] = test: Antioxidant activity in rat H9c2 cells assessed as protection against H2O2-induced hypoxic injury by measuring cell viability at ED50 concentration preincubated for 4 hrs followed by H2O2 stimulation for 1 hr by MTT assay relative to control; format: functional; conditions: time 5 hrs
Procedure, shortened: (§6)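 ED50 taken from log dose against % viability. Viability also reported at the EC50 concentration. Means ± SEM from three independent experiments.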

Mus musculus [12] = test: (§7) Cardioprotective activity in C57BL/6J mouse model of LAD coronary artery ligation-induced acute myocardial infarction assessed as reduction in epimyocardium damage at 5 mg/kg, ip pretreated for 7 consecutive days followed by LAD coronary artery ligation after compound treatment for another 3 days by hematoxylin and eosin staining based assay; format: functional, organism-based; conditions: time 10.0 day
Procedure, shortened: (§8)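 Eight-week C57BL/6J mice received 5 mg/kg/day i.p. (saline vehicle) for 7 days before permanent LAD ligation, then 3 further days. Paraffin heart sections deparaffinised, stained with hematoxylin 10 min, differentiated in 0.1% HCl, counterstained with eosin 3-5 min, then examined by light microscopy.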

Mus musculus [13] = test: as §7, with “myocardial infarct size” for “epimyocardium damage”, “TTC” for “hematoxylin and eosin”; format: functional, organism-based; conditions: time 10.0 day
Procedure, shortened: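 Male/female not stated; 8-week C57BL/6J mice given daily ip doses in saline vehicle for 7 d, then permanent LAD ligation, with dosing continued 3 more days to sacrifice. Under isoflurane, hearts perfused with saline plus 40 mM KCl, cut into 4-5 transverse slices, stained with 1% TTC pH 7.4 at 37 °C for 20 min, formalin-fixed; infarct area by planimetry as % of LV area; N = 6-7 per group.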

H9c2 [14] = test: Antioxidant activity in rat H9c2 cells assessed as protection against H2O2-induced hypoxic injury by measuring cell viability preincubated for 4 hrs followed by H2O2 stimulation for 1 hr by MTT assay relative to control; format: functional; conditions: time 5 hrs, read-out: ED50 (the source's name); procedure, shortened: as §6
[15] = Cmax in Sprague-Dawley rat at 1 mg/kg, iv measured upto 24 hrs by LC-MS/MS analysis; format: ADME, organism-based; set-up: route intravenous, dose 1 mg/kg, time <=24; conditions: in vivo
[16] = Apparent clearance in Sprague-Dawley rat at 10 mg/kg, po measured upto 24 hrs by LC-MS/MS analysis; format: ADME, organism-based; conditions: in vivo
Mus musculus [17] = test: as §7, with “cardiomyocytes” for “epimyocardium”; format: functional, organism-based; conditions: time 10.0 day; procedure, shortened: as §8
Mus musculus [18] = test: as §7, with “apoptosis of cardiomyocytes” for “epimyocardium damage”, “TUNEL” for “hematoxylin and eosin”; format: functional, organism-based; conditions: time 10.0 day
Procedure, shortened: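 C57BL/6J mice, 8 weeks old, given compound i.p. in saline vehicle daily for 7 days, then permanent LAD ligation with body temperature held at 37 °C. Dosing continued 3 more days until sacrifice. Sections treated with proteinase K, then TdT reaction 30 min at 37 °C and DAPI counterstain. TUNEL-positive nuclei in border area counted as % of DAPI nuclei, N = 4 per group.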

[19] = AUClast in Sprague-Dawley rat at 10 mg/kg, po measured upto 24 hrs by LC-MS/MS analysis; format: ADME, organism-based; set-up: route oral, dose 10 mg/kg, time <=24; conditions: in vivo; procedure, shortened: as §4
[20] = Half life in Sprague-Dawley rat at 1 mg/kg, iv measured upto 24 hrs by LC-MS/MS analysis; format: ADME, organism-based; conditions: in vivo
H9c2 [21] = test: Antiapoptotic activity in rat H9c2 cells assessed as reduction in H2O2-induced caspase-3 activation at 1 uM preincubated for 4 hrs followed by H2O2 stimulation for 1 hr by Western blotting analysis; format: functional, cell-based; conditions: time 5.0 hrs; procedure, shortened: as §5
[22] = Half life in Sprague-Dawley rat at 10 mg/kg, po measured upto 24 hrs by LC-MS/MS analysis; format: ADME, organism-based; conditions: in vivo
[23] = Apparent volume of distribution during terminal phase in Sprague-Dawley rat at 1 mg/kg, iv measured upto 24 hrs by LC-MS/MS analysis; format: ADME, organism-based; conditions: in vivo
H9c2 [24] = test: Antiapoptotic activity in rat H9c2 cells assessed as reduction in H2O2-induced mitochondrial membrane potential loss at 1 uM preincubated for 4 hrs followed by H2O2 stimulation for 1 hr by JC1 staining based fluorescence microscopic analysis; format: functional, cell-based; conditions: time 5.0 hrs
Procedure, shortened: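 Pretreatment 4 h before 400 nM H2O2. Cells washed in cold PBS pH 7.4 and loaded with 0.5 μg/mL JC-1 for 40 min at 37 °C, washed, then viewed at once by fluorescence microscopy. Monomer read at ex 490/em 535 nm, aggregate at ex 525/em 600 nm. Ratio taken from three independent fields per group, mean ± SD.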

[25] = Toxicity in C57BL/6J mouse assessed as diarrhea at 5 mg/kg, ip administered for 7 consecutive days; format: organism-based; conditions: in vivo, 168 h, time 7 day
[26] = AUClast in Sprague-Dawley rat at 1 mg/kg, iv measured upto 24 hrs by LC-MS/MS analysis; format: ADME, organism-based; set-up: route intravenous, dose 1 mg/kg, time <=24; conditions: in vivo; procedure, shortened: as §3
[27] = Toxicity in C57BL/6J mouse assessed as loss of body weight at 5 mg/kg, ip administered for 7 consecutive days; format: organism-based; conditions: in vivo, 168 h, time 7 day
H9c2 [28] = test: Cytoprotective activity against H2O2-induced injury in rat H9c2 cells assessed as reduction in LDH release at 10 uM preincubated for 4 hrs followed by H2O2 stimulation for 1 hr by LDH assay; format: functional, cell-based; conditions: time 5.0 hrs; procedure, shortened: as §2

## COc1cc(C(=O)OCCCCN)cc(OC)c1O
H9c2 [1]
  Activity: 56.2%
H9c2 [2]
  Activity: 56.3%

## COc1cccc(C(=O)OCCCCNC(=N)N)c1OC
[3]
  Cmax: 621 ng/mL
H9c2 [4]
  Activity: Active
H9c2 [5]
  Activity: Active
[6]
  AUC(0-inf): 895 ng·h/mL
[7]
  bioavailability: 18.5%
[8]
  AUC(0-inf): 1680 ng·h/mL
[9]
  Vd/F: 43.7 L/kg
H9c2 [10]
  Activity: Active
H9c2 [11]
  Activity: 62.8%
H9c2 [1]
  Activity: 65.3%
Mus musculus [12]
  Activity: Active
Mus musculus [13]
  Activity: Active
H9c2 [14]
  EC50: 0.142 µM
[15]
  Cmax: 764 ng/mL
[16]
  CL/F: 92.9 mL/min/kg
Mus musculus [17]
  Activity: Active
Mus musculus [18]
  Activity: Active
[19]
  AUC(0-t) at 24 h: 1630 ng·h/mL
[20]
  half-life: 1.63 h
H9c2 [21]
  Activity: Active
[22]
  half-life: 4.87 h
[23]
  Vz/F: 3.766 L/kg
H9c2 [2]
  Activity: 69.3%
H9c2 [24]
  Activity: Active
[25]
  Activity: Non-Toxic
[26]
  AUC(0-t) at 24 h: 882 ng·h/mL
[27]
  Activity: Non-Toxic

## COc1cc(C(=O)OCCNC(=N)N)cc(OC)c1O
H9c2 [1]
  Activity: 61.9%
H9c2 [2]
  Activity: 53.6%

## N=C(N)NCCCCOC(=O)c1ccncc1
H9c2 [1]
  Activity: 53.2%
H9c2 [2]
  Activity: 54%

## CC(=O)Oc1cccc(C(=O)OCCCCNC(=N)N)c1
H9c2 [1]
  Activity: 62.8%
H9c2 [2]
  Activity: 59.7%

## COc1cc(C(=O)OCCCCNC(=N)N)cc(OC)c1OC(C)=O
H9c2 [1]
  Activity: 55.2%
H9c2 [2]
  Activity: 52.3%

## COc1ccc(C(=O)OCCCCNC(=N)N)cc1
H9c2 [1]
  Activity: 58.6%
H9c2 [2]
  Activity: 61.2%

## COc1cc(C(=O)OCCN2CCOCC2)cc(OC)c1O
H9c2 [1]
  Activity: 50.5%
H9c2 [2]
  Activity: 52.3%

## COc1cc(C(=O)OC(C)CNC(=N)N)cc(OC)c1O (centres undefined)
H9c2 [1]
  Activity: 54.2%
H9c2 [2]
  Activity: 52.2%

## COc1ccc(OC)c(C(=O)OCCCCNC(=N)N)c1
H9c2 [1]
  Activity: 57.7%
H9c2 [2]
  Activity: 53.3%

## COc1cc(C(=O)OCCCN(C)C)cc(OC)c1O
H9c2 [1]
  Activity: 61.7%
H9c2 [2]
  Activity: 55.2%

## COc1cc(C(=O)OCCN(C)C)cc(OC)c1O
H9c2 [1]
  Activity: 48.5%
H9c2 [2]
  Activity: 47.8%

## N=C(N)NCCCCOC(=O)c1ccc([N+](=O)[O-])cc1
H9c2 [1]
  Activity: 59.6%
H9c2 [2]
  Activity: 67.7%

## COc1cc(C(=O)OCC2CCN(C(=N)N)CC2)cc(OC)c1O
H9c2 [1]
  Activity: 61%
H9c2 [2]
  Activity: 56.2%

## N=C(N)NCCCCO
H9c2 [1]
  Activity: 51.4%
H9c2 [2]
  Activity: 46.8%

## N=C(N)NCCCCOC(=O)C12CC3CC(CC(C3)C1)C2
H9c2 [1]
  Activity: 56.8%
H9c2 [2]
  Activity: 58.2%

## Cc1cccc(C(=O)OCCCCNC(=N)N)c1
H9c2 [11]
  Activity: 57.4%
H9c2 [1]
  Activity: 65.8%
H9c2 [28]
  Activity: inactive
H9c2 [14]
  EC50: 0.156 µM
H9c2 [2]
  Activity: 64.4%

## COc1cc(C(=O)OCCCCNC(=N)N)cc(OC)c1OC
H9c2 [1]
  Activity: 53.3%
H9c2 [2]
  Activity: 54.1%
